Assay outcomes deposited in PubChem by several laboratories.
In the library only some 1.7% were active in any assay of this set; here they are far more common.
TPT1 inh: blocks Candida albicans tRNA 2'-phosphotransferase; recombinant caTPT1, FP RNA substrate dephosphorylation; inhibition, % at 5 µM; 0.81% of 300,000 active;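 active = inhibition above the mean of all tested compounds plus 3 SD, set per screening campaign, cut at about 24% in these data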;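 also: plate controls were DMSO alone for no effect and ferristatin control at 100 nM for full effect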
HNF4A DNA FP: change in binding of human HNF4 alpha to DNA | HNF4a-FITC DNA binding, fluorescence polarization, 1 h | 0.3% of 360,000 active | P41235 | AID 1224865 | activity change, % at 10 µM; in the data active = activity change above about 30%, passing the limit was not always enough
Target sequence (P41235 whole entry, looked up): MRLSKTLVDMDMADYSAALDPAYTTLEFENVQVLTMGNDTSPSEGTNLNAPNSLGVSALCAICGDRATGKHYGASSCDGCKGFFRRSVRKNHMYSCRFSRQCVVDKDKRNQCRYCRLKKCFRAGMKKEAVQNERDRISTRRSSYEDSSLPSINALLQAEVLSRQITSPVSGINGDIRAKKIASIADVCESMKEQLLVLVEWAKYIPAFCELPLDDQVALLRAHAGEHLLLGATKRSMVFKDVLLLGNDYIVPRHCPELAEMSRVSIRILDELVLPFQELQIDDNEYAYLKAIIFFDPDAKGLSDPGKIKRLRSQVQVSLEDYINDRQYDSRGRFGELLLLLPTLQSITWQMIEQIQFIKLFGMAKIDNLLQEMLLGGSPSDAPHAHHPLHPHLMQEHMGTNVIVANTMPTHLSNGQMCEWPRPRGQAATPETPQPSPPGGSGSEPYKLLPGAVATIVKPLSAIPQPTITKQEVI
CSN inh: CSN deneddylation inhibition. 0.38% of 360,000 active. Purified CSN, SCF-Nedd8-OG deneddylation, fluorescence polarization. inhibition, % at 12.5 µM. AID 651999. Q92905;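 active = pattern-corrected inhibition above about 35%, with an unprinted fluorescence ratio check between 0.5 and 1.5, limit read from the data, passing the limit was not always enough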;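 also: 0% = enzyme with substrate and 100% = substrate without enzyme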
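Assay system: purified human Csn5 enzyme expressed in HEK293T cells; measure: % inhibition; also added: SCFSkp2-Nedd8OG substrate at 10 nM final; technique: fluorescence polarization; times: reaction 90 min, room temperature; medium: Tris buffer pH 7.5, NaCl, DTT, Tween-20, trehalose, ovalbumin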
Rpn11 block: Rpn11 (human) deubiquitinase inhibition | O00487 | human 26S proteasome, Ub4-pepOG fluorescence polarization; 20S core pre-blocked with epoxomicin | AID 588493 | inhibition, % at 20 µM | 0.59% of 360,000 active;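 active = inhibition at 20 µM, scaled to each plate's controls, above about 33%, limit read from the data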
IDE act: boosts human insulin-degrading enzyme activity in HEK cells; P14735; FAbeta-B cleavage, fluorescence polarization; 0% vehicle, 100% cell-free pure enzyme wells; activation, % at 5.96 µM; 0.073% of 340,000 active; AID 493087;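 active = activation above the mean of all tested compounds plus 3 SD, set per screening campaign, cut at about 17% in these data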
IDE cell inh: cellular human IDE inhibition | 0.41% of 320,000 active | AID 434962 | HEK cells, FAbetaB cleavage, fluorescence polarization | P14735 | inhibition, % at 5.59 µM;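 active = percent inhibition above the average of all tested compounds plus 3 SD, set per screening campaign, cut at about 16% in these data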;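 also: IDE supplied by intact live HEK cells; FP after avidin binding of uncleaved biotin substrate so inhibition keeps polarization high; 0% = DMSO wells and 100% = 60 µM reference IDE inhibitor Ii1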
Rpn11 confirm: Rpn11 inhibition confirmation, single concentration; shares compounds with Rpn11 block; purified human 26S proteasome, Ub4-pepOG fluorescence polarization; proteasome pretreated with epoxomicin; inhibition, % at 20 µM; 29% of 1,900 active; AID 602318
MMP-2 inh: MMP-2 (human) inhibition counter-screen. inhibition, % at 20 µM. 4% of 1,900 active. AID 602330. shares compounds with Rpn11 block. recombinant MMP-2, FRET peptide cleavage fluorescence;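 also: human MMP-2 activated beforehand with APMA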
Thrombin inh: blocks bovine thrombin, flagging nonselective RPN11 hits; shares compounds with Rpn11 block; 13% of 1,900 active; inhibition, % at 20 µM; bovine thrombin cleavage of Ub4-pepOG, fluorescence polarization;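 active = mean inhibition at least 40% at 20 µM, or signal 3 deviations below plate average, so some actives read negative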;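 also: plate controls were thrombin with DMSO for no effect and buffer wells lacking thrombin for full effect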
Active calls of the source: *; nt = no result given. Rule as the data show it, unless noted: active = inhibition above about 40%; inactive = the rest.

SMILES	TPT1 inh	HNF4A DNA FP	CSN inh	Rpn11 block	IDE act	IDE cell inh	Rpn11 confirm	MMP-2 inh	Thrombin inh
CCOC(=O)Cc1csc(NC(=O)c2cccnc2)n1	2.0	3.6	-9.2	-0.6	8.0	1.1	nt	nt	nt
CCC(C)Sc1ccc([C@@H]2[C@H]3C(=O)N(CC)C(=O)[C@H]3[C@]3(C(=O)OC)CCCCN23)cc1 (stereo not given in full)	13.6	17.7	7.2	50.4*	5.2	0.4	105.0*	-0.5	69.0*
Cc1ccsc1/C=N/NC(=O)c1nnn(-c2nonc2N)c1CSc1ccccc1	1.4	-7.7	2.4	3.4	7.1	-2.5	nt	nt	nt
C=CCn1c(SCC(=O)Nc2ccc(-c3nc4ccc(C)cc4s3)cc2)nnc1-c1ccccc1	8.7	2.0	19.9	64.1*	-1.1	5.6	80.6*	-18.3	-2.9
COc1cccc(CNC(=O)CS(=O)(=O)Cc2nc(-c3ccc(C)cc3)oc2C)c1OC	0.9	-1.5	-2.2	-2.1	5.4	0.6	nt	nt	nt
CCN(CC)CCCNC(=S)N1CCN(c2nc(-c3ccc(F)cc3)cs2)CC1	-3.5	-0.2	-6.9	-0.1	-12.4	4.4	nt	nt	nt
CCOC(=O)c1[nH]c2ccccc2c1NC(=O)Nc1ccc(OC)cc1	-2.7	2.9	0.1	136.8*	3.5	-2.8	-16.6	-39.5	-12.3
Cc1ccc(C(=O)N/C(N)=N/c2nc3ccccc3o2)cc1	-0.6	0.7	1.0	-2.8	4.2	-4.2	nt	nt	nt
COc1ccc(Cc2c(C(C)(C)C)nc3ccc(Cl)cn23)c(C)c1	nt	12.1	4.2	56.2*	nt	nt	43.8*	-16.4	24.2
COc1ccc(Cc2c(-c3ccc(F)cc3)nc3c(C)cc(Br)cn23)c(C)c1	nt	18.8	9.3	34.5	nt	nt	nt	nt	nt
Cc1cccc(CN2CCN(C3CN(Cc4cn(Cc5ccc(Cl)cc5)nn4)S(=O)(=O)C3)CC2)c1 (stereo not given)	nt	-3.5	-1.2	nt	nt	nt	nt	nt	nt
COc1ccc(CCNC(=O)CN(C2CCCCC2)S(C)(=O)=O)cc1	-4.5	-2.8	-2.9	114.0*	0.9	2.2	-5.0	-30.9	-4.8
O=C(N/N=C/c1ccc(F)cc1)c1cc(-c2ccc3c(c2)OCO3)n[nH]1	-1.6	3.2	4.6	25.1	0.1	-5.7	nt	nt	nt
CN(C)c1ccc(/C=C2/C=C(c3ccc4c(c3)CCCC4)OC2=O)cc1	6.2	45.4*	19.6	68.6*	6.5	1.8	-5.9	-49.8	-14.2
O=S(=O)(Nc1ccc(N2CCCCC2)cc1)c1cccs1	0.5	-0.9	0.2	5.6	-1.1	2.2	nt	nt	nt
NS(=O)(=O)c1ccc(N/C=C\C(=O)c2ccc3ccccc3c2)cc1	10.5	-2.3	13.7	44.6*	3.9	6.7	67.1*	37.5	-11.7
N#CCCn1c(C2CCCCC2)nc2ccccc21	-2.2	-0.5	-4.0	2.0	4.5	-4.3	nt	nt	nt
COc1ccc(/C=C2/SC(=S)N(Cc3ccccc3)C2=O)cc1O	nt	4.4	0.0	-5.3	2.8	nt	nt	nt	nt
CCc1cc(CNC(=O)C2CCC(=O)N(CCc3ccc(OC)cc3)C2)on1 (stereo not given)	2.8	39.4*	-0.6	84.6*	2.1	0.3	-13.5	-57.9	-11.6
O=c1nc(Nc2ccc(Br)cc2)sc2ccc([N+](=O)[O-])cc12	-0.8	-5.3	46.2*	44.4*	-8.7	0.6	-5.2	-1.4	-8.8
CCOC(=O)[C@@H](C)N(C(=O)OC(C)(C)C)S(=O)(=O)N(Cc1ccccc1)[C@H](C(=O)OC)C(C)C	nt	3.6	-1.2	-0.8	5.8	nt	nt	nt	nt
Cn1c(SCC(=O)Nc2ccc(C(N)=O)cc2)nnc1-c1cccs1	-3.1	-1.2	3.7	-1.5	-3.4	2.2	nt	nt	nt
Cc1ccc(-n2nc3c(N4CCC(C(=O)N5CCN(C)CC5)CC4)nnc(C)c3c2C)cc1	13.5	8.5	10.2	41.0*	-5.4	6.9	23.9	-4.7	19.7
CCn1c(=O)cc(C(F)(F)F)[nH]c1=S	-2.1	-1.4	-0.7	53.0*	9.0	-5.0	-2.2	8.9	-10.3
O=C(CN1CCCC1)N/N=C/c1c(O)ccc2ccccc12	8.9	9.9	8.9	46.0*	-2.1	0.5	0.8	-18.6	-11.0
SMILES	TPT1 inh	HNF4A DNA FP	CSN inh	Rpn11 block	IDE act	IDE cell inh	Rpn11 confirm	MMP-2 inh	Thrombin inh
CC(OC(=O)c1cccs1)C(=O)NC1CC1 (stereo not given)	2.9	0.8	-2.2	38.3*	2.3	-7.2	-3.6	-36.3	-18.9
COC(=O)Cn1c(=NC(=O)c2nc3ccccc3s2)sc2cc(S(N)(=O)=O)ccc21	1.8	-0.1	17.7	47.2*	0.9	-0.9	-6.1	18.6	-9.4
CCC(=O)Nc1c(C#N)c2nc3ccccc3nc2n1C1CCCCC1	1.5	12.0	31.5	92.2*	1.8	-1.4	5.6	-28.8	-4.6
COc1ccc(CCNc2ccc(C(CC(N)=O)NC(=O)Cc3cccc4ccccc34)cc2[N+](=O)[O-])cc1 (stereo not given)	14.6	33.2	11.7	42.1*	-3.0	-1.4	52.1*	-21.1	30.2
Cc1cccc(NS(=O)(=O)c2ccc3c(c2)oc(=O)n3C)c1C	nt	-2.2	3.7	2.1	3.9	nt	nt	nt	nt
O=C1NC(=O)/C(=C\c2ccccc2OCc2ccc([N+](=O)[O-])cc2)N1	-1.3	0.8	2.5	45.4*	-1.1	2.7	-11.5	-27.1	-15.4
N#CC(C(=O)NCc1ccccc1)c1nc2ccccc2nc1N1CCCC1 (stereo not given)	18.4	26.6	-81.6	nt	5.5	5.3	nt	nt	nt
Cc1cc(C)cc(-n2cccc2/C=C2/C(=N)N3C(=NC2=O)SN=C3S(C)(=O)=O)c1	13.4	12.9	20.0	50.8*	1.6	-1.3	53.1*	-7.3	-25.2
COc1ccc(CN2CCNC(=O)C2CC(=O)N(C)Cc2nccn2C)cc1OC (stereo not given)	1.7	2.1	-3.8	47.3*	1.6	4.9	5.1	-28.0	33.1
